TbMetRS inhib: T. brucei MetRS inhibitors, primary screen, biochemical, luminescence; methionyl-tRNA synthetase (Trypanosoma brucei brucei); purified T. brucei MetRS, ATP depletion, Kinase-Glo luminescence; inhibition, % at 11.9 µM; 360,000 compounds, 0.4% hits; AID 624268, 2012;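 active = inhibition above a per-plate cutoff of the control wells' mean inhibition plus 3 SD, cut at about 5.5% in these data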
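Dosing: 11.9 µM compound single dose, 0.9% DMSO; Assay system: purified T. brucei MetRS enzyme; Measured by: Kinase-Glo luciferase luminescence reporting remaining unconsumed ATP; Schedule: 15 min plus 2 h at 25 °C.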
p47phox inh: p47phox/p22phox peptide binding inhibitors, primary screen, biochemical, uHTS, NADPH oxidase regulatory subunit. inhibition, % at 24.7 µM. Neutrophil cytosol factor 1 (Homo sapiens), P14598. AID 1274, 2008. 220,000 compounds, 0.53% hits. fluorescence polarization, 2 h
UBC9 SUMO inh: inhibitors of in vitro SUMOylation cascade, primary screen, biochemical, HTRF, uHTS; SUMO-conjugating enzyme UBC9 (Homo sapiens), P63279; HTRF SUMOylation assay, SAE1/SAE2 + UBC9; inhibition, % at 35 µM; 290,000 compounds, 0.36% hits; AID 2006, 2009; in the data active = inhibition above about 50%, passing the limit was not always enough; inconclusive = no clear call, values can overlap the other calls
eIF4E-4G inh: eIF4E–eIF4G protein interaction inhibitors, primary screen, biochemical, uHTS, TR-FRET, eIF4GI fragment; Eukaryotic translation initiation factor 4E (Mus musculus) + Eukaryotic translation …; TR-FRET eIF4E-eIF4GI(517-606) binding, 2 h; inhibition, % at 21.7 µM; 220,000 compounds, 0.37% hits
p97 ATPase inh: inhibitors of human p97 ATPase, primary screen, biochemical; Transitional endoplasmic reticulum ATPase (Homo sapiens), P55072; recombinant p97 ATPase, Kinase-Glo ATP luminescence, 3 h; inhibition, % at 8 µM; 220,000 compounds, 0.42% hits; in the data active = inhibition above about 15%
Target sequence (P55072 whole entry, looked up): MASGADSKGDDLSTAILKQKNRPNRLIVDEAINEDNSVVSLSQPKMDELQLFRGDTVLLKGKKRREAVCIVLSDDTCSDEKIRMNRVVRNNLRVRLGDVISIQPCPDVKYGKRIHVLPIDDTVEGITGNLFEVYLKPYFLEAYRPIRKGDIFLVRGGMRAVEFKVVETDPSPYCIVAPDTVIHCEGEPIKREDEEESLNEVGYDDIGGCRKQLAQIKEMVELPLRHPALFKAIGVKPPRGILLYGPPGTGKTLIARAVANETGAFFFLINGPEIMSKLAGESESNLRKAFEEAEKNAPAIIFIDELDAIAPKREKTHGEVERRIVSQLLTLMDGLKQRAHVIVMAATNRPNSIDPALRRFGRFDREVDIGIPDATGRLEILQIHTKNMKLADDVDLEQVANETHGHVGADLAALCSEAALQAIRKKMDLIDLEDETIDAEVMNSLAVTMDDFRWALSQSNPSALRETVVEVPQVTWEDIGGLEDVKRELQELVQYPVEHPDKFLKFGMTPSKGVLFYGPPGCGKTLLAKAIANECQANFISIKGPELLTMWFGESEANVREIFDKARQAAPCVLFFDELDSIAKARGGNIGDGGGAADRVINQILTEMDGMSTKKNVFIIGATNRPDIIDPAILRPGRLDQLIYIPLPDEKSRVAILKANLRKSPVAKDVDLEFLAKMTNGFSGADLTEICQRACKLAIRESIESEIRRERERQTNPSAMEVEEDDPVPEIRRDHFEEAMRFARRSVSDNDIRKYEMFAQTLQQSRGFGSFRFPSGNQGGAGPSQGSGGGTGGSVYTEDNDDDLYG
14-3-3 Bad PPI: inhibitors of 14-3-3 zeta/Bad binding, primary screen, biochemical, TR-FRET, bovine 14-3-3 zeta | 14-3-3 protein zeta/delta (Bos taurus), P63103 | TR-FRET 14-3-3zeta/Dy647-pBad peptide displacement, 1 h | inhibition, % at 21.7 µM | 220,000 compounds, 0.71% hits | AID 781, 2007;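 active = inhibition above about 70%, limit read from the data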
Of the large screens only hits and unclear results are named; the others gave an inactive call; [ ] = another dose, or the depositor's remark. Most compounds without a hit are left out; they make up all but 1.6% or so of the library.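 The calls were made as follows, unless noted: active = inhibition above about 30% (limit read from the data); inactive = the rest.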

O=C(NC1CC1)c1cc(-c2ccco2)nc2ccccc12	eIF4E-4G inh 57, 14-3-3 Bad PPI 83
CC[N+](C)(C)CC/C=C1/c2ccccc2Sc2ccc(Cl)cc21	eIF4E-4G inh 85.8
CCn1c2ccccc2c(=O)c2ccccc21	none
O=S(=O)(Nc1cc(Sc2ncn[nH]2)c(O)c2ccccc12)c1ccccc1	UBC9 SUMO inh 91.6, p97 ATPase inh 29.2, 14-3-3 Bad PPI 70.6
CC(=O)Nc1ccc(/C(C)=N/NC(=O)c2ccccc2Cl)cc1	none
CCN(CC)S(=O)(=O)c1ccc(OC)c(NC(=O)Cc2cccs2)c1	eIF4E-4G inh 34
O=C(Nc1cccc(S(=O)(=O)NC2=NCCC2)c1)c1cc(-c2ccco2)nc2ccccc12	UBC9 SUMO inh 86, eIF4E-4G inh 48
Cc1cc(C(=O)OCC(=O)NC2CCCC2)c2ccccc2n1	none (no result: p47phox inh, UBC9 SUMO inh, eIF4E-4G inh, p97 ATPase inh, 14-3-3 Bad PPI)
CCOc1ccc(C(=O)Nc2ccc(N3CCCC3)cc2)cc1	14-3-3 Bad PPI 85[fluorescence artefact?]
CC(OC(=O)c1ccc(S(C)(=O)=O)c([N+](=O)[O-])c1)C(=O)NC1C2CC3CC(C2)CC1C3 (centres undefined)	none (no result: p47phox inh, UBC9 SUMO inh, eIF4E-4G inh, p97 ATPase inh, 14-3-3 Bad PPI)
O=C(Nc1cccc(C(F)(F)F)c1)c1cccnc1N1CCN(c2ccccc2)CC1	14-3-3 Bad PPI 87.5[fluorescence artefact?]
CCCCOP(=O)(OCCCC)C1(C)CC(=O)CC(C)(C)C1 (centres undefined)	none (no result: p47phox inh, UBC9 SUMO inh, eIF4E-4G inh, p97 ATPase inh, 14-3-3 Bad PPI)
COC(=O)C1(C)COP(=O)(Nc2ccc(OC)cc2)OC1 (centres undefined)	none (no result: p47phox inh, UBC9 SUMO inh, eIF4E-4G inh, p97 ATPase inh, 14-3-3 Bad PPI)
CCN1CCN(Cc2ccc(NC(=O)c3ccc(C)c(NC(=O)C(=O)c4c[nH]c5ccccc45)c3)cc2C(F)(F)F)CC1	p47phox inh 59 (no result: p97 ATPase inh)
CC(=O)N(O)CCCCCNC(=O)CCC(=O)N(O)CCCCCNC(=O)CCC(=O)N(O)CCCCCN	14-3-3 Bad PPI 71[fluorescence artefact?]
O=C(Nc1nccs1)c1cc(-c2ccco2)nc2ccccc12	eIF4E-4G inh 36[fluorescence artefact?] (no result: UBC9 SUMO inh)
COC(=O)c1ccc(Sc2ccc(C)cc2)c(N)c1	none
CN(C(=O)c1cncc(Br)c1)C1C2CC3CC(C2)CC1C3 (centres undefined)	none (no result: p47phox inh, eIF4E-4G inh, p97 ATPase inh, 14-3-3 Bad PPI)
COc1ccccc1/C=C/C=N/N1CCN(Cc2ccc(Cl)cc2)CC1	14-3-3 Bad PPI 73.7
O=C1OC(Nc2ncccn2)c2ccccc21 (centres undefined)	none
O=c1[nH][nH]c2c(N=Cc3ccccc3O)ccc(F)c12	p47phox inh 134, UBC9 SUMO inh 66, p97 ATPase inh 40, 14-3-3 Bad PPI 70
Cc1cc2nc3ccc(=[N+](C)C)cc-3sc2cc1N	p47phox inh active
COc1ccc(OCC(=O)Nc2ccc(N3CCCCC3)cc2)cc1	none
S=C1N(c2ccccc2)CN(CCN2CCOCC2)CN1c1ccccc1	eIF4E-4G inh 39
C/C=C(/C)C(=O)Nc1cccc(C2=NOC3(C2)C[C@H](C(N)=O)N(C(=O)c2ccc(Cl)cc2)C3)c1 (some centres undefined)	p47phox inh 42 (no result: p97 ATPase inh)
O=C(Nc1cc(Cl)cc(Cl)c1)C(NCCO)c1ccccc1 (centres undefined)	14-3-3 Bad PPI 80
O=C(O)/C=C\c1cn(-c2ccccc2)nc1-c1cc2ccccc2o1	UBC9 SUMO inh 59
CC(=O)c1ccc(NC(=O)CO/N=C(\C)c2cccs2)cc1	none
COc1ccc(OC)c(-n2c(N)c(C(=O)NCC3CCCO3)c3nc4ccccc4nc32)c1 (centres undefined)	none
COC(=O)/C=C1/S/C(=N/NC(=O)c2ccccc2OC)NC1=O	none (no result: p47phox inh, eIF4E-4G inh, p97 ATPase inh, 14-3-3 Bad PPI)
COc1cccc2sc(Nc3nc(-c4ccncc4)cs3)nc12	none (no result: p47phox inh)
CCOc1ccc2[nH]c(=O)c(CN(CCN3CCCC3)C(=S)Nc3ccccc3OCC)cc2c1	none
Cn1c(=Nc2ccccc2)sc2ccccc21	none
Cc1ccc(SCCCn2cncn2)cc1	none
Cc1ccc(-n2sc3ccccc3c2=O)cc1	p47phox inh 101, eIF4E-4G inh 45
CCCc1nn2c(=O)cc(O)nc2s1	none
COc1ccc(C2=NN(C(=O)c3cccs3)C(c3ccccc3O)C2)cc1 (centres undefined)	UBC9 SUMO inh 56
CCCN1CCN(C(=O)CCCNC(=O)Cn2cnc3sc(C)c(C)c3c2=O)CC1	eIF4E-4G inh 36[fluorescence artefact?]
COC1=CC(C)C2CC3OC(O)CC4C(C)=C(OC)C(=O)C(C2(C)C1=O)C34C (centres undefined)	none (no result: p47phox inh, UBC9 SUMO inh, eIF4E-4G inh, p97 ATPase inh, 14-3-3 Bad PPI)
Cc1ccc(-n2c(O)c(C=Nc3ccccc3-c3n[nH]c(=S)[nH]c3=O)c3ccccc3c2=O)cc1C	UBC9 SUMO inh 53
O=C(CSc1nnc(SCc2ccccc2)s1)N/N=C/c1c[nH]c2ccccc12	p47phox inh 42, 14-3-3 Bad PPI 94
CSCCC(C(=O)NC(C)(C)C)n1c(-c2ccc(C)cc2)nc2ccccc21 (centres undefined)	none (no result: p47phox inh, UBC9 SUMO inh, eIF4E-4G inh, p97 ATPase inh, 14-3-3 Bad PPI)
CCC(=O)N[C@@H]1C=C[C@@H](CC(=O)NCc2ccccc2F)O[C@@H]1CO	none (no result: p47phox inh, UBC9 SUMO inh, eIF4E-4G inh, p97 ATPase inh, 14-3-3 Bad PPI)
Cn1c(COc2ccccc2)nnc1SCc1nc2ccccc2[nH]1	none
COc1ccc(CNC(=O)COC(=O)c2cc(-c3ccco3)nc3ccccc23)cc1	UBC9 SUMO inh 57 (no result: TbMetRS inhib)
Cc1ccc(-c2nnc(N(C)C(=O)C3CCCO3)s2)cn1 (centres undefined)	14-3-3 Bad PPI 75
O=C(O)CSc1cc(NS(=O)(=O)c2ccc(Br)cc2)c2ccccc2c1O	UBC9 SUMO inh 75.9 (no result: p47phox inh, eIF4E-4G inh, p97 ATPase inh, 14-3-3 Bad PPI)
Cc1ccc(S(=O)(=O)NCCC(=O)OCC(=O)Nc2ccccc2Cl)cc1	p47phox inh 33
O=C(O)/C=C/c1cn(-c2ccccc2)nc1-c1cc2ccccc2o1	UBC9 SUMO inh 51
CCc1ccc(C2=CSC3=NCCN23)cc1	none (no result: p47phox inh, eIF4E-4G inh, p97 ATPase inh, 14-3-3 Bad PPI)
S=c1[nH]c(-c2ccccc2)cn1/N=C/c1cccnc1	eIF4E-4G inh 96
OC[C@@H]1CN(Cc2cccc(C(F)(F)F)c2)C[C@H](n2cnc3c(NCc4ccco4)ncnc32)O1	none (no result: p47phox inh, UBC9 SUMO inh, eIF4E-4G inh, p97 ATPase inh, 14-3-3 Bad PPI)
